Experimental data of several laboratories.
Protocols differ between the studies behind these lines.
Target: Serine/threonine-protein kinase PLK1 (PLK1, Homo sapiens, UniProt P53350)

| Compound | observed | technique | concentration | remaining binding [%] |
| --- | --- | --- | --- | --- |
| CN(C)c1nccc(-c2cnc3ncccn23)n1 | binding | – | 1 µM | 69 |
| COc1cc(C(=O)N2CCC(N3CCN(C)CC3)CC2)ccc1Nc1ncc2c(n1)N(C)c1ccccc1C(=O)N2C | binding | competition with immobilised ligand | 10 µM | 0.7 |
| O=C(NCCCN1CCOCC1)c1ccc(Nc2ncc(Cl)c(-c3ccc(Cl)s3)n2)cc1 | binding | competition with immobilised ligand | 1 µM | 22 |
| CNC(=O)[C@@H]1CC[C@@H](n2c(-c3ccc4cnccc4c3)nc3ccc(C(=O)NCc4cccc(C(N)=O)c4)cc32)C1 | binding | competition with immobilised ligand | 1 µM | 100 |
| O=C(Nc1c[nH]nc1C(=O)NC1CCNCC1)c1cc(F)cc(F)c1 | binding | competition with immobilised ligand | 1 µM | 100 |
| N#Cc1ccc(Nc2ccc3[nH]c(=O)[nH]c3c2)c(Cl)c1 | cell-free assay | competition with immobilised ligand | 1 µM | 100 |
| C[C@@H](c1ccc(-n2cnc3c(N)ncnc32)cc1)N1CCc2nn(C)c(Cc3ccccc3)c2C1=O | binding | competition with immobilised ligand | 0.1 µM | 86 |
| O=C(NCCCN1CCOCC1)c1ccc(Nc2nccc(-c3cc4ccccc4s3)n2)cc1 | binding | competition with immobilised ligand | 1 µM | 77 |
| CCC(=O)N[C@@H]1CC[C@H](C(=O)N(C)c2ccc(-c3nc4ccccc4o3)cc2)C1 | cell-free assay | competition with immobilised ligand | 1 µM | 95 |
| FC(F)(F)Oc1cccc(-c2cnc3ccc(-c4ccncc4)nn23)c1 | cell-free assay | competition with immobilised ligand | 5 µM | 93 |
| N#Cc1ccccc1CSc1nnc2c(n1)[nH]c1ccccc12 | binding | competition with immobilised ligand | 10 µM | 94 |
| Nc1ncc2c(n1)-c1c([nH]c3ccc(C#CC4CC4)cc13)CCCC2 | binding | competition with immobilised ligand | 1 µM | 68 |
| CC1CCCN1c1nccc(-c2cnn3ncccc23)n1 (stereo not shown) | binding | – | 1 µM | 100 |
| NS(=O)(=O)c1cc(NC(=O)Cc2ccccc2)ccc1Oc1cccc(Cl)c1 | cell-free assay | competition with immobilised ligand | 1 µM | 73 |
| O=C(c1ccc(Nc2ncc(Cl)c(-c3ccc(Cl)s3)n2)cc1)N1CCC(N2CCCC2)CC1 | binding | competition with immobilised ligand | 1 µM | 61 |
| C[C@H](c1cccc(C#N)c1)n1cc(Cl)cc(C(N)=O)c1=N | cell-free assay | competition with immobilised ligand | 1 µM | 89 |
| C[C@@H]1CN(c2ccc3ncc(-c4ccc5[nH]nc(C6CC6)c5c4)n3n2)C[C@H](C)O1 | binding | competition with immobilised ligand | 0.5 µM | 96 |
| C[C@@H]1CCN(c2nccc(-c3cnn4ncccc34)n2)C1 | binding | – | 1 µM | 76 |
| COc1cnc(Nc2cccc(S(N)(=O)=O)c2)nc1N1CCN(c2ccccc2)C(=O)C1 | binding | competition with immobilised ligand | 1 µM | 80 |
| c1cnn2ncc(-c3ccnc(N4CCC45COC5)n3)c2c1 | binding | – | 1 µM | 72 |
| CS(=O)(=O)NCC[C@H](NC(=O)c1cncc2c1cnn2-c1ccc(F)cc1)c1ccnc(S(C)(=O)=O)c1 | cell-free assay | competition with immobilised ligand | 1 µM | 100 |
| CN(c1nccc(-c2cnn3ncccc23)n1)C1CC1 | binding | – | 1 µM | 100 |
| CO[C@@H](C)c1c(Nc2ccc([C@@H](N(C)C(=O)C3CCS(=O)(=O)CC3)C(F)(F)F)cc2)cnc2cc(Cl)nn12 | cell-free assay | competition with immobilised ligand | 1 µM | 87 |
| CN(C)c1nccc(-c2cnn3ncccc23)n1 | binding | – | 1 µM | 56 |
| Cc1c(C(=O)O)cc(-c2ccc(C3CCNCC3)cc2)c2ccc(-c3ccc(C(F)(F)F)cc3)cc12 | binding | competition with immobilised ligand | 1 µM | 94 |
